Laboratory results taken from ChEMBL document CHEMBL4340542, “Design, synthesis and biological evaluation of 4-aniline-thieno[2,3-d]pyrimidine derivatives as MNK1 inhibitors against renal cell carcinoma and nasopharyngeal carcinoma” (Bioorg Med Chem, 2019).
pIC50: −log10 of the molar value. Activity calls are given as the source filed them. The rule behind the calls is not given here.

Columns and labels:
786-0 [1] = assay: Induction of apoptosis in human 786-O cells assessed as viable cells at 1 uM incubated for 24 hrs by Annexin-V/propidium iodide staining based flow cytometric method (reference value: 93.63%); format: functional; conditions: 786-0, 24 h, read-out: Activity
[2] = biological target: T1, MAP kinase-interacting serine/threonine-protein kinase 1 (Homo sapiens, UniProt Q9BUB5); assay: Inhibition of human MNK1 using CREBtide substrate by gamma-[32P]-ATP competitive inhibition assay
Outline: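 Run as the Eurofins KinaseProfiler radiometric assay, competitive with γ-[32P]-ATP. IC50 taken as the mean of independent experiments; the footnote gives two.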
Target sequence in this assay (Q9BUB5 whole entry): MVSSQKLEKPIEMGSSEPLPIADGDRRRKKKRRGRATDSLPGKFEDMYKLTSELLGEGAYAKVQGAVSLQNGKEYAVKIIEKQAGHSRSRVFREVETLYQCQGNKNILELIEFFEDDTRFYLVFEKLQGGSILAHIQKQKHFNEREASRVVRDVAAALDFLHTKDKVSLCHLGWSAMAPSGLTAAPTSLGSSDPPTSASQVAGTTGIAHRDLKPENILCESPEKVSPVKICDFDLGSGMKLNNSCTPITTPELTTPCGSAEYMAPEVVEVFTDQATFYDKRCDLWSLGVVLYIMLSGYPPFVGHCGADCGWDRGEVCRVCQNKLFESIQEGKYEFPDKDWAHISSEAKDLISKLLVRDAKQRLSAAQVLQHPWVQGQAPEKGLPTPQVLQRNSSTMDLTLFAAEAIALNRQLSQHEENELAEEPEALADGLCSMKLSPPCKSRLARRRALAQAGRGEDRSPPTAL

CNE = assay: Cytotoxicity against human CNE1 cells assessed as decrease in cell viability incubated for 24 hrs by MTT assay; format: functional, cell-based
Outline: (§1)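 IC50 from an 8–10 point concentration gradient by MTT assay. Panel covers renal cell carcinoma and nasopharyngeal carcinoma lines. Values are mean ± SD, n = 3.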

CNE-2 = assay: Cytotoxicity against human CNE2 cells assessed as decrease in cell viability incubated for 24 hrs by MTT assay; format: functional, cell-based; outline: as §1
SUNE1 [3] = assay: Cytotoxicity against human SUNE1 cells assessed as decrease in cell viability incubated for 24 hrs by MTT assay; format: functional, cell-based; outline: as §1
Homo sapiens = organism: Homo sapiens; assay: Cytotoxicity against human HNE1 cells assessed as decrease in cell viability incubated for 24 hrs by MTT assay; format: functional, cell-based; outline: as §1
A498 = assay: Cytotoxicity against human A498 cells assessed as decrease in cell viability incubated for 24 hrs by MTT assay; format: functional, cell-based; outline: as §1
CAKI-1 = assay: Cytotoxicity against human Caki1 cells assessed as decrease in cell viability incubated for 24 hrs by MTT assay; format: functional, cell-based; outline: as §1
786-0 [4] = assay: Cytotoxicity against human 786-O cells assessed as decrease in cell viability incubated for 24 hrs by MTT assay; format: functional, cell-based; outline: as §1
786-0 [5] = assay: Induction of apoptosis in human 786-O cells assessed as early apoptotic cells at 1 uM incubated for 24 hrs by Annexin-V/propidium iodide staining based flow cytometric method (reference value: 1.74%); format: functional
786-0 [6] = assay: Induction of apoptosis in human 786-O cells assessed as late apoptotic cells at 1 uM incubated for 24 hrs by Annexin-V/propidium iodide staining based flow cytometric method (reference value: 3.80%); format: functional
786-0 [7] = assay: Induction of apoptosis in human 786-O cells assessed as necrotic cells at 1 uM incubated for 24 hrs by Annexin-V/propidium iodide staining based flow cytometric method (reference value: 0.83%); format: functional
786-0 [8] = assay: Induction of apoptosis in human 786-O cells assessed as early apoptotic cells at 5 uM incubated for 24 hrs by Annexin-V/propidium iodide staining based flow cytometric method (reference value: 1.74%); format: functional
786-0 [9] = assay: Induction of apoptosis in human 786-O cells assessed as late apoptotic cells at 5 uM incubated for 24 hrs by Annexin-V/propidium iodide staining based flow cytometric method (reference value: 3.80%); format: functional
786-0 [10] = assay: Induction of apoptosis in human 786-O cells assessed as necrotic cells at 5 uM incubated for 24 hrs by Annexin-V/propidium iodide staining based flow cytometric method (reference value: 0.83%); format: functional
SUNE1 [11] = assay: Induction of apoptosis in human SUNE1 cells assessed as early apoptotic cells at 1 uM incubated for 24 hrs by Annexin-V/propidium iodide staining based flow cytometric method (reference value: 1.03%); format: functional
SUNE1 [12] = assay: Induction of apoptosis in human SUNE1 cells assessed as late apoptotic cells at 1 uM incubated for 24 hrs by Annexin-V/propidium iodide staining based flow cytometric method (reference value: 4.11%); format: functional
SUNE1 [13] = assay: Induction of apoptosis in human SUNE1 cells assessed as necrotic cells at 1 uM incubated for 24 hrs by Annexin-V/propidium iodide staining based flow cytometric method (reference value: 1.07%); format: functional
SUNE1 [14] = assay: Induction of apoptosis in human SUNE1 cells assessed as early apoptotic cells at 5 uM incubated for 24 hrs by Annexin-V/propidium iodide staining based flow cytometric method (reference value: 1.03%); format: functional
SUNE1 [15] = assay: Induction of apoptosis in human SUNE1 cells assessed as late apoptotic cells at 5 uM incubated for 24 hrs by Annexin-V/propidium iodide staining based flow cytometric method (reference value: 4.11%); format: functional
SUNE1 [16] = assay: Induction of apoptosis in human SUNE1 cells assessed as necrotic cells at 5 uM incubated for 24 hrs by Annexin-V/propidium iodide staining based flow cytometric method (reference value: 1.07%); format: functional
SUNE1 [17] = assay: Effect on total ERK1/2 protein expression in human SUNE1 cells incubated for 24 hrs by Western blot analysis relative to control; format: ADME, cell-based; conditions: sune1, 24 h
Outline: (§2)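 Cells treated 24 h at 1 µM. The test compound was also given 6 h. Cells harvested, trypsinised and washed twice in cold PBS, then lysed in RIPA buffer on ice and sonicated. Lysate centrifuged cold at 10000 g for 30 min. Supernatant protein quantified, run on SDS-PAGE, transferred to PVDF and probed for ERK1/2, pERK1/2, MNK1, eIF4E and p-eIF4E.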

[18] = biological target: T1, MAP kinase-interacting serine/threonine-protein kinase 1; assay: Inhibition of MNK1 in human 786-O cells assessed as decrease in eIF4E phosphorylation at 1 uM incubated for 24 hrs by Western blot analysis relative to control; format: cell-based; outline: as §2
Target sequence in this assay (Q9BUB5 whole entry, looked up): as the sequence (Q9BUB5 whole entry) above

[19] = biological target: T2, Mitogen-activated protein kinase; ERK1/ERK2 (Homo sapiens) (UniProt P27361+P28482); assay: Inhibition of ERK1/2 phosphorylation in human 786-O cells at 1 uM incubated for 24 hrs by Western blot analysis relative to control; format: cell-based; outline: as §2
SUNE1 [20] = assay: Effect on total MNK1 protein expression in human SUNE1 cells incubated for 24 hrs by Western blot analysis relative to control; format: ADME, cell-based; conditions: sune1, 24 h; outline: as §2
[21] = biological target: T2, Mitogen-activated protein kinase; ERK1/ERK2 (Homo sapiens); assay: Inhibition of ERK1/2 phosphorylation in human SUNE1 cells at 1 uM incubated for 24 hrs by Western blot analysis relative to control; format: cell-based; outline: as §2
786-0 [22] = assay: Induction of apoptosis in human 786-O cells assessed as viable cells at 5 uM incubated for 24 hrs by Annexin-V/propidium iodide staining based flow cytometric method (reference value: 93.63%); format: functional; conditions: 786-0, 24 h, read-out: Activity
SUNE1 [23] = assay: Induction of apoptosis in human SUNE1 cells assessed as viable cells at 1 uM incubated for 24 hrs by Annexin-V/propidium iodide staining based flow cytometric method (reference value: 93.79%); format: functional; conditions: SUNE1, 24 h, read-out: Activity
SUNE1 [24] = assay: Induction of apoptosis in human SUNE1 cells assessed as viable cells at 5 uM incubated for 24 hrs by Annexin-V/propidium iodide staining based flow cytometric method (reference value: 93.79%); format: functional; conditions: SUNE1, 24 h, read-out: Activity
SUNE1 [25] = assay: Induction of apoptosis in human SUNE1 cells incubated for 24 hrs by Annexin-V/propidium iodide staining based flow cytometric method (reference value: 93.79%); format: functional, cell-based
786-0 [26] = assay: Induction of apoptosis in human 786-O cells incubated for 24 hrs by Annexin-V/propidium iodide staining based flow cytometric method; format: functional, cell-based
SUNE1 [27] = assay: Effect on total eIF4E protein expression in human SUNE1 cells incubated for 24 hrs by Western blot analysis relative to control; format: ADME, cell-based; conditions: sune1, 24 h; outline: as §2
786-0 [28] = assay: Effect on total ERK1/2 protein expression in human 786-O cells incubated for 24 hrs by Western blot analysis relative to control; format: cell-based; conditions: 786-0, 24 h; outline: as §2
786-0 [29] = assay: Effect on total MNK1 protein expression in human 786-O cells incubated for 24 hrs by Western blot analysis relative to control; format: cell-based; conditions: 786-0, 24 h; outline: as §2
786-0 [30] = assay: Effect on total eIF4E protein expression in human 786-O cells incubated for 24 hrs by Western blot analysis relative to control; format: cell-based; conditions: 786-0, 24 h; outline: as §2

T2 sequence (P27361 whole entry, looked up): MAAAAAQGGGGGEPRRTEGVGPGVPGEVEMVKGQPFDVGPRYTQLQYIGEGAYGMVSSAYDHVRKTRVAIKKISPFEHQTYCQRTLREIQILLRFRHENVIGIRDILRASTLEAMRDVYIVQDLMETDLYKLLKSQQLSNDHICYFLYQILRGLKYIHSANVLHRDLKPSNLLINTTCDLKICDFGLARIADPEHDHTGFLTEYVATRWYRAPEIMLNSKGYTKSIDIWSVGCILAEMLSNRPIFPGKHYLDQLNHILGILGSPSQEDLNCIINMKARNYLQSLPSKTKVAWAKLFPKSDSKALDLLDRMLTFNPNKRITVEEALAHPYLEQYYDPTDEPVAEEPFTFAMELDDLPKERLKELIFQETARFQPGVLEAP
T2 sequence (P28482 whole entry, looked up): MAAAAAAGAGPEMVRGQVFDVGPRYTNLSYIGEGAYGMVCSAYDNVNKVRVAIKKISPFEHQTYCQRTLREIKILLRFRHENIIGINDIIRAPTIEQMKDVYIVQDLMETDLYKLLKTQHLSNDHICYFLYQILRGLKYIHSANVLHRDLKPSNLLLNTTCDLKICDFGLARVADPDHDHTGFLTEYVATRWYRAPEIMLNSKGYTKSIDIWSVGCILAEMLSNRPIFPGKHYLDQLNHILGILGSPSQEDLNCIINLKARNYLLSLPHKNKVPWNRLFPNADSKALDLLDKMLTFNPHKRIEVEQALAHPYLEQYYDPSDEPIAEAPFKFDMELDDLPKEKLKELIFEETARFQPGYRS

`COc1ccc(S(=O)(=O)N2CCc3c(sc4ncnc(Nc5ccc(F)cc5OC)c34)C2)cc1` was tested, and the viability at 1 µM (786-0 [1]) was 68.9%, the pIC50 [2] was 6.19 and the Activity (CNE) was “Active”. The Activity (CNE-2) was “Active”, the Activity (SUNE1 [3]) was “Active” and the Activity (Homo sapiens) was “Active”. The Activity (A498) was “Active”, the Activity (CAKI-1) was “Active” and the Activity (786-0 [4]) was “Active”. The Activity (786-0 [5]) was 17.94%, the Activity (786-0 [6]) was 8.5% and the Activity (786-0 [7]) was 4.64%. It also gave an Activity (786-0 [8]) of 37.44%, an Activity (786-0 [9]) of 11.79% and an Activity (786-0 [10]) of 7.88%. For the same compound, the Activity (SUNE1 [11]) was 34.6%, the Activity (SUNE1 [12]) was 18.18% and the Activity (SUNE1 [13]) was 10.6%. The Activity (SUNE1 [14]) was 49.87%, the Activity (SUNE1 [15]) was 10.61% and the Activity (SUNE1 [16]) was 3.52%. For the same compound, the Activity (SUNE1 [17]) was “Non-Toxic”, the inhibition [18] was “Dose-dependent effect” and the inhibition [19] was “inactive”. The Activity (SUNE1 [20]) was “Non-Toxic”, the inhibition [21] was “inactive” and the viability at 5 µM (786-0 [22]) was 42.9%. For the same compound, the viability at 1 µM (SUNE1 [23]) was 36.6%, the viability at 5 µM (SUNE1 [24]) was 35.9% and the Activity (SUNE1 [25]) was “Dose-dependent effect”. For the same compound, the Activity (786-0 [26]) was “Dose-dependent effect”, the Activity (SUNE1 [27]) was “Non-Toxic” and the Activity (786-0 [28]) was “Non-Toxic”. For the same compound, the Activity (786-0 [29]) was “Non-Toxic” and the Activity (786-0 [30]) was “Non-Toxic”.
